SMILES strings stand for the structures.

In general, IC50 refers to the point on the concentration scale where inhibition reaches its midpoint. By pIC50 is commonly meant the negative decadic logarithm of the IC50, by convention in mol/L.

In data set [1] the test system is Trypanosoma cruzi. Kind of data set: Anti-trypanosomal activity against Trypanosoma cruzi IRHOD/CO/2008/SN3 epimastigotes after 72 hrs by Neubauer hemocytometric method. It counts as functional, organism-based. The conditions noted are these: IRHOD/CO/2008/SN3, 72 h.
Data set [2] has as its system Trypanosoma cruzi. Nature of the data set: Anti-trypanosomal activity against Trypanosoma cruzi IRHOD/CO/2008/SN3 amastigotes infected in African green monkey Vero cells after 72 hrs by Giemsa-staining based microscopic analysis. The class given is functional, organism-based. The following applies: IRHOD/CO/2008/SN3, Vero.
Another data set concerns Vero. Kind of data set: Cytotoxicity against African green monkey Vero cells after 72 hrs by propidium iodide/fluorescein diacetate staining based flow cytometry. It counts as cell-based. The conditions noted are these: Chlorocebus sabaeus. A general note: In flow cytometry, cells or beads pass a laser one at a time.
Data set [3] in a line: Selectivity index, ratio of IC50 for African green monkey Vero cells to IC50 for Trypanosoma cruzi IRHOD/CO/2008/SN3 epimastigotes. It counts as toxicity. The conditions noted are these: read-out: Ratio IC50.
Data set [4] is described as follows: Selectivity index, ratio of IC50 for African green monkey Vero cells to IC50 for Trypanosoma cruzi IRHOD/CO/2008/SN3 amastigotes infected in African green monkey Vero cells. It counts as toxicity. The following applies: read-out: Ratio IC50.
In data set [5] the test system is Trypanosoma cruzi. Kind of data set: Potency index, ratio benznidazole IC50 to test compound IC50 for anti-trypanosomal activity against Trypanosoma cruzi IRHOD/CO/2008/SN3 epimastigotes. It counts as functional. The method in brief:
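Epimastigotes of the SN3 strain were grown in TLM with 10% inactivated FBS at 28 °C in air. Compounds or benznidazole, dissolved in PEG:EtOH (7:3), were added at final levels of 1, 10, 25 and 50 and left for 72 h. Parasites were counted by haemocytometer. IC50 for 50% growth inhibition was fitted by PROBIT, and values are the mean of three experiments.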

Data set [6] relates to Trypanosoma cruzi. Nature of the data set: Inhibition of PFK in Trypanosoma cruzi IRHOD/CO/2008/SN3 epimastigotes assessed as change in succinate excretion at IC25 after 96 hrs by 1H NMR analysis relative to control. On the set-up: scale not given: the % may be the effect or the level left. The method in brief:
(§1)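 SN3 epimastigotes (starting at 5 × 10⁵ cells/mL) were incubated with compound for 96 h at 28 °C, alongside drug-free control cultures. Cells were pelleted at 400 g for 10 min. Excreted end products in the supernatant were identified and quantified by ¹H NMR against a DSS reference signal, and compared with the controls.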

Data set [7] concerns Trypanosoma cruzi. Kind of data set: Inhibition of PFK in Trypanosoma cruzi IRHOD/CO/2008/SN3 epimastigotes assessed as change in pyruvate excretion at IC25 after 96 hrs by 1H NMR analysis relative to control. On the set-up: scale not given: the % may be the effect or the level left. The method, boiled down:
as §1

Data set [8] relates to Trypanosoma cruzi. Nature of the data set: Inhibition of PFK in Trypanosoma cruzi IRHOD/CO/2008/SN3 epimastigotes assessed as change in acetate excretion at IC25 after 96 hrs by 1H NMR analysis relative to control. Details: scale not given: the % may be the effect or the level left. The method, boiled down: as §1
For data set [9], the system named is Trypanosoma cruzi. Kind of data set: Inhibition of PFK in Trypanosoma cruzi IRHOD/CO/2008/SN3 epimastigotes assessed as change in L-alanine excretion at IC25 after 96 hrs by 1H NMR analysis relative to control. Details: scale not given: the % may be the effect or the level left. The method, boiled down:
as §1

In data set [10] the test system is Trypanosoma cruzi. Kind of data set: Inhibition of PFK in Trypanosoma cruzi IRHOD/CO/2008/SN3 epimastigotes assessed as change in D-lactate excretion at IC25 after 96 hrs by 1H NMR analysis relative to control. Details: scale not given: the % may be the effect or the level left. The method, boiled down: as §1
Data set [11] in a line: Inhibition of Trypanosoma cruzi apoenzyme form of PFK.
Data set [12] concerns Trypanosoma cruzi. Kind of data set: Potency index, ratio benznidazole IC50 to test compound IC50 for anti-trypanosomal activity against Trypanosoma cruzi IRHOD/CO/2008/SN3 amastigotes infected in African green monkey Vero cells. The class given is functional. The method, boiled down: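 Vero cells were grown in RPMI with 10% inactivated FBS at 37 °C in 5% CO2. They were seeded at 1 × 10⁴ cells/well on coverslips, cultured for 2 days, then infected with metacyclic T. cruzi at 10:1 for 24 h and washed. Compounds at 1, 10, 25 and 50 were added for 72 h. Amastigotes in methanol-fixed, Giemsa-stained preparations were counted against untreated cultures.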

Take `Cc1cc(C)c(C)c(S(=O)(=O)n2cnc3ccccc32)c1C`: the IC50 in the data set with Trypanosoma cruzi [1] was 2.2 µM; with Trypanosoma cruzi [2] it was 19 µM; in the data set on Vero it was 205 µM. The figures for the selectivity ratio in data set [3] and in data set [4] were 91.7 and 10.8, respectively. In addition, in the data set with Trypanosoma cruzi [5], the “Ratio IC50” value was 3 - 5. The Activity with Trypanosoma cruzi [6] is -7.22%; in the data set on Trypanosoma cruzi [7], 10.9%; with Trypanosoma cruzi [8], 12%; in the data set on Trypanosoma cruzi [9], 10.4%; with Trypanosoma cruzi [10], 26.4%. In data set [11], the pIC50 was 3.34.
Take `CC(=O)Nc1ccc(S(=O)(=O)n2cnc3ccccc32)cc1`: the half-inhibitory concentration (IC50) with Trypanosoma cruzi [1] amounted to 7.2 µM; in the data set on Trypanosoma cruzi [2], 10.1 µM; with Vero it was 468 µM. Besides, the selectivity ratio was 65.4 in data set [3] and 45.9 in data set [4]. In addition, the “Ratio IC50” value with Trypanosoma cruzi [12] turned out to be 2. Moreover, the Activity was determined as 28.3% in the data set on Trypanosoma cruzi [6]; 2.38% with Trypanosoma cruzi [7]; 12.3% in the data set on Trypanosoma cruzi [8]; 6.8% in the data set on Trypanosoma cruzi [9]; 25.5% in the data set on Trypanosoma cruzi [10]. The molecule further registered a negative logarithm of the IC50 (pIC50) in data set [11] of 3.86.
`O=[N+]([O-])c1cccc(S(=O)(=O)n2cnc3ccccc32)c1`: the IC50 in the data set on Trypanosoma cruzi [1] amounted to 4.6 µM; in the data set with Trypanosoma cruzi [2] it was 15.9 µM; in the data set on Vero, 648 µM. For the same molecule, the selectivity ratio in [3] is 141; in [4], 40.6. Also, in the data set on Trypanosoma cruzi [5], the “Ratio IC50” value is 3 - 5. The Activity is -33.2% with Trypanosoma cruzi [6]; -30.2% with Trypanosoma cruzi [7]; -16.6% in the data set on Trypanosoma cruzi [8]; -22.7% in the data set on Trypanosoma cruzi [9]; -3.97% in the data set with Trypanosoma cruzi [10]. In data set [11], this molecule came in with a negative-log IC50 (pIC50) of 3.66.
